A short description of assay [1]: Selectivity index ratio of IC50 for MAOB to IC50 for MAOA. In short, it runs like this: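 Bovine brain mitochondria (6 mg/ml) in 0.25 M phosphate buffer, pH 7.4, with 0.1 mM isoform-specific substrate. Compound in propylene glycol at 0.5 nM–0.1 M; 60 min at 37 °C, perchloric acid stop, fluorimetric read. Six samples in duplicate; ratio of the MAO-B and MAO-A IC50s.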

The target in assay [2] is Amine oxidase [flavin-containing] B (Bos taurus) (UniProt P56560).
Assay [3] is described as follows: Inhibition of MAOA by spectrofluorimetry.

SMILES strings stand for the structures.

Amine oxidase [flavin-containing] B (Bos taurus), sequence (P56560 whole entry, looked up): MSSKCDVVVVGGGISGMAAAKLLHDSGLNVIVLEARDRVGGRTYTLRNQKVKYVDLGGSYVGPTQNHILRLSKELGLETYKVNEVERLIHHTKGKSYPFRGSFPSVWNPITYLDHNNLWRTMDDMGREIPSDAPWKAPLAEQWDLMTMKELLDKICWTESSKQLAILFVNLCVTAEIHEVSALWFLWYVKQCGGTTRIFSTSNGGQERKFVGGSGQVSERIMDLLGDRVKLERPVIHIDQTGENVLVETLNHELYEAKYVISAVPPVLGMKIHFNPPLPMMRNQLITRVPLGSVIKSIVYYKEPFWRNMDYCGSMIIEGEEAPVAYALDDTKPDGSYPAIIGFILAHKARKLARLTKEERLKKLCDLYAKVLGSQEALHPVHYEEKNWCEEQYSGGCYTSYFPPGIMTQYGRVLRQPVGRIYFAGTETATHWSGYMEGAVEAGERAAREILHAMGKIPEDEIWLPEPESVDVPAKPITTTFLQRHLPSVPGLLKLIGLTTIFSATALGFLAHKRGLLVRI

With `COc1ccc(/C=N/Nc2nc3ccccc3nc2Cc2ccccc2)cc1OC`, the Ratio IC50 in assay [1] worked out at 8210. Also, the figures for the IC50 in assay [2] and in assay [3] were 460 µM and 0.056 µM, respectively.
Take `CN(C)c1ccc(-c2nnc3c(C(=O)c4ccccc4)nc4ccccc4n23)cc1Br`: in assay [2], the IC50 (commonly the concentration at which inhibition is half-maximal) was found to be 73 µM.
Consider `O=C(c1ccccc1)c1nc2ccccc2n2cnnc12`, for which the Ratio IC50 in assay [1] came to 1250. For the same compound, the IC50 in assay [2] turned out to be 940 µM; in assay [3] it was 0.75 µM.
For `CN(C)c1ccc(-c2nnc3c(C(=O)c4ccccc4)nc4ccccc4n23)cc1` the same measures were 2.7e+06, 7300 µM and 0.0027 µM.
In assay [2], `C/C(=N\Nc1nc2ccccc2nc1Cc1ccccc1)c1ccc([N+](=O)[O-])cc1` showed an IC50 of 89 µM.
On to `c1ccc(Cc2nc3ccccc3n3cnnc23)cc1`, for which the Ratio IC50 in assay [1] turned out to be 1090. For the same compound, the IC50 in assay [2] stood at 95 µM; in assay [3], 0.087 µM.
Turning to `C/C(=N\Nc1nc2ccccc2nc1Cc1ccccc1)c1ccc(N)cc1`, in assay [1], the Ratio IC50 was determined as 87700. Also, the IC50 in assay [2] stood at 860 µM; in assay [3] it was 0.0098 µM.
With `COc1ccc(-c2nnc3c(C(=O)c4ccccc4)nc4ccccc4n23)cc1`, the IC50 in assay [2] came out at 85 µM.
As for `C/C(=N\Nc1nc2ccccc2nc1Cc1ccccc1)c1ccccc1`, the Ratio IC50 in assay [1] is 12400. Further, the figures for the IC50 in assay [2] and in assay [3] were 980 µM and 0.079 µM, respectively.
In the case of `Cc1ccsc1/C=N/Nc1nc2ccccc2nc1Cc1ccccc1`, the midpoint of inhibition in assay [2], the IC50, lay at 860 µM.
On the same count and under the same terms, under `COc1ccc(/C=N/Nc2nc3ccccc3nc2Cc2ccccc2)cc1` stands 79 µM.
Regarding `Clc1ccc(/C=N/Nc2nc3ccccc3nc2Cc2ccccc2)cc1`, in assay [1], the Ratio IC50 is 1100. Also, the 50% inhibitory concentration (IC50) in assay [2] amounted to 84 µM; in assay [3], 0.076 µM.
For `C/C(=N\Nc1nc2ccccc2nc1Cc1ccccc1)c1ccc(O)cc1` the same measures were 3e+06, 8400 µM and 0.0028 µM.
For `C/C(=N\Nc1nc2ccccc2nc1Cc1ccccc1)c1cccs1` the same measures were 13300, 850 µM and 0.064 µM.
For the compound `c1ccc(Cc2nc3ccccc3n3c(-c4ccccc4)nnc23)cc1`, the Ratio IC50 in assay [1] amounted to 12000. For the same compound, the IC50 in assay [2] amounted to 980 µM; in assay [3], 0.082 µM.
Consider `C=NNc1nc2ccccc2nc1Cc1ccccc1`, for which the Ratio IC50 in assay [1] is 10400. For the same compound, the IC50 in assay [2] came out at 950 µM; in assay [3], 0.086 µM.
For the compound `CN(C)c1ccc(/C=N/Nc2nc3ccccc3nc2Cc2ccccc2)cc1`, the Ratio IC50 in assay [1] worked out at 10600. The IC50 is 880 µM in assay [2] and 0.083 µM in assay [3].
For `Clc1ccccc1/C=N/Nc1nc2ccccc2nc1Cc1ccccc1` the same measures were 15000, 87 µM and 0.0058 µM.
For `COc1cc(/C(C)=N/Nc2nc3ccccc3nc2Cc2ccccc2)cc(OC)c1OC` the same measures were 8960, 260 µM and 0.029 µM.
In the same order, the values of `Oc1ccc(/C=N/Nc2nc3ccccc3nc2Cc2ccccc2)cc1` are 2.32e+06, 7900 µM and 0.0034 µM.
With `COc1ccc(/C(C)=N/Nc2nc3ccccc3nc2Cc2ccccc2)cc1`, the Ratio IC50 in assay [1] came to 3140. Besides, the IC50 came to 280 µM in assay [2] and 0.089 µM in assay [3].
For `C(=N\Nc1nc2ccccc2nc1Cc1ccccc1)/c1ccccc1` the same measures were 3950, 320 µM and 0.081 µM.
For `C/C(=N\Nc1nc2ccccc2nc1Cc1ccccc1)c1ccc(C)cc1` the same measures were 8600, 740 µM and 0.086 µM.
In assay [2], `C(=N\Nc1nc2ccccc2nc1Cc1ccccc1)/c1ccc2c(c1)OCO2` displayed an IC50 of 87 µM.
Consider `COc1ccc(-c2nnc3c(C(=O)c4ccccc4)nc4ccccc4n23)cc1OC`, for which the Ratio IC50 in assay [1] is 12600. For the same compound, the figures for the IC50 in assay [2] and in assay [3] were 86 µM and 0.0068 µM, respectively.
In the same order, the values of `O=C(c1ccccc1)c1nc2ccccc2n2c(-c3ccccc3Cl)nnc12` are 4310, 380 µM and 0.088 µM.
For `Clc1ccccc1-c1nnc2c(Cc3ccccc3)nc3ccccc3n12` the same measures were 11800, 72 µM and 0.0061 µM.
On to `C/C(=N\Nc1nc2ccccc2nc1Cc1ccccc1)c1ccccn1`, for which, in assay [1], the Ratio IC50 was 10800. Also, the IC50 in assay [2] came out at 980 µM; in assay [3] it was 0.091 µM.
For `O=C(c1ccccc1)c1nc2ccccc2n2c(-c3ccc([N+](=O)[O-])cc3)nnc12` the same measures were 10400, 230 µM and 0.022 µM.
As for `COc1ccccc1/C=N/Nc1nc2ccccc2nc1Cc1ccccc1`, the Ratio IC50 in assay [1] was found to be 9510. The figures for the IC50 in assay [2] and in assay [3] were 790 µM and 0.083 µM, respectively.
In the same order, the values of `O=C(c1ccccc1)c1nc2ccccc2n2c(-c3ccccc3)nnc12` are 88800, 240 µM and 0.0027 µM.

Values taken from ChEMBL document CHEMBL1255505, “Synthesis of new series of quinoxaline based MAO-inhibitors and docking studies” (Eur J Med Chem, 2010).
